Bioassay records (PubChem)
STAT3 inh – STAT3 signaling inhibition; U3A cells, IL-6 STAT3-luciferase reporter, luminescence; host cell line lacks STAT1; inhibition, % at 5.5 µM; hit rate 0.89% among 190,000;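 active = inhibition above the mean inhibition across all screened compounds plus 3 SD, cut at about 44% in these data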
STAT3 act-1 – increases IL-6 driven STAT3 reporter signal; U3A cells, IL-6 STAT3-luciferase reporter, luminescence; 100% = signal with IL-6 EC80 alone; activation (% of control), % at 5.6 µM; hit rate 0.91% among 190,000; AID 871;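 active = activation above the screen-wide mean of compound activation plus 3 SD, cut at about 130% in these data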
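system = STAT3-luciferase reporter U3A cells | reagent = IL-6 stimulus at 33 ng/mL final | timing = 1 h compound pre-exposure, 6 h IL-6 stimulation, 37 °C | measured by = luminescence | evaluation = % activation versus median of IL-6-stimulated wells | control set = IL-6-only wells as 100% reference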
L929 necroptosis – L929 zVAD cell death inhibition | hit rate 0.38% among 220,000 | AID 1377 | viability rescue, % at 10 µM | L929 zVAD necroptosis rescue, ATP luminescence, 24 h; with zVAD 60 µM;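 active = activation, scaled between plate controls, above about 75%, limit read from the data; inactive = activation under that limit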
TNF death inh – TNF-alpha cell death inhibition in Jurkat FADD-/- cells. Jurkat FADD-/- TNF necroptosis rescue, ATP luminescence, 24 h; 0 = TNF only, 100 = no-TNF cells. hit rate 0.068% among 220,000. activation (protection from cell death), % at 10 µM;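 active = activation, meaning protection from cell death, of at least 50% relative to plate controls; inactive = activation below 50%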;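 note: necroptosis triggered by 40 ng/mL TNF-alpha added together with compound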
STAT1 blocker – inhibitors of IFN-gamma induced STAT1 signaling. NIH 3T3 STAT1-luciferase reporter, luminescence. inhibition, % at 5.5 µM. hit rate 0.35% among 200,000. AID 920;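 active = inhibition above a set limit, the mean inhibition across all tested compounds plus 3 SD, cut at about 34% in these data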
STAT3 act-2 – STAT3 activation, confirmation assay; shares compounds with STAT3 act-1; potentiation (% of control), % at 5.7 µM; hit rate 64% among 1,200; U3A STAT3-luciferase reporter, IL-6 potentiation, luminescence; U3A cells lack STAT1; 100 means same as IL-6 alone;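 active = percent activation of the STAT3 luciferase reporter above a set limit taken from the earlier primary screen, cut at about 130% in these data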
NFkB act 2 – NF-kappaB activation in STAT3 activator counter-screen | shares compounds with STAT3 act-1 | human cells, NF-kappaB reporter activation | activation (% of control), % at 5.7 µM | hit rate 11% among 1,200 | AID 1309; in the data active = activation above about 120%;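 note: reporter induced by TNF-alpha stimulation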
STAT1 act – counter-screen for STAT3 activators: STAT1 activation. shares compounds with STAT3 act-1. hit rate 13% among 1,200. AID 1318. activation (% of control), % at 5.7 µM. NIH 3T3 STAT1-luciferase reporter, IFN-gamma, luminescence;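 active = activation above the solvent-only control well mean plus 3 SD, set per screening run, cut at about 120% in these data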
Each line names hits and unclear results; the compound was inactive in the other large screens (follow-up assays come after a bar, where shown); ! = not confirmed by another sample. In the library only some 2.1% were active in any assay of this set; here they are far more common.

O=C(NC(=S)N1CCCc2ccccc21)c1ccccc1	STAT3 act-1 167 | STAT3 act-2 149 | NFkB act 2 inactive | STAT1 act inactive
CC(=O)c1c(-c2ccc(C)cc2)nc2c3ccccc3ccn12	STAT3 act-1 141.8 | STAT3 act-2 142.9 | NFkB act 2 inactive | STAT1 act inactive
COc1ccccc1-c1nnc(SCC(=O)N2CCOCC2)o1	STAT3 act-1 151 (no result: L929 necroptosis) | STAT3 act-2 159 | NFkB act 2 inactive | STAT1 act inactive
O=C(Cc1cccs1)N/N=C\c1ccc(O)cc1	STAT3 act-1 142.3 | STAT3 act-2 inactive | NFkB act 2 122.6 | STAT1 act 150.7
Cc1ccc(-c2ccccc2[C@@H]2C[C@H]3CN(C)C(=O)[C@]34CCCN24)o1	none
CC1CCN(S(=O)(=O)c2ccc3c(c2)C(=NO)c2cc(S(=O)(=O)N4CCC(C)CC4)ccc2-3)CC1	STAT3 act-1 136 | STAT3 act-2 inactive | NFkB act 2 131 | STAT1 act inactive
Cc1ccc(C)c(/C(O)=C2/C(=O)C(=O)N(CCN3CCOCC3)C2c2ccc(C)o2)c1 (centres undefined)	STAT3 act-1 136 | STAT3 act-2 inactive | NFkB act 2 inactive | STAT1 act inactive
Cc1nc2ccc(NC(=O)c3ccc(Cl)c(S(=O)(=O)N(C)c4ccccc4)c3)cc2s1	none
CC1(C(=O)NNC(=O)C2CCCCC2)CC1(Cl)Cl (centres undefined)	none (no result: STAT3 inh, STAT3 act-1, STAT1 blocker)
Cc1cc(NC(=O)CSC2=Nc3ccccc3C3=NC(Cc4ccccc4)C(=O)N23)n[nH]1 (centres undefined)	none
CC(=O)/C(N=Nc1cc(C)ccc1O)=C(\C)O	STAT3 act-1 149 | STAT3 act-2 150 | NFkB act 2 inactive | STAT1 act inactive
Cn1ncc(Cl)c1C(=O)N1CCCc2ccccc21	none
O=[N+]([O-])c1ccc(Cl)c(/C=N/N2CCN(c3ccccc3)CC2)c1	STAT3 act-1 145 | STAT3 act-2 135 | NFkB act 2 inactive | STAT1 act inactive
CCOC(=O)c1[nH]c2ccccc2c1NC(=O)CC(C)(C)C	STAT3 act-1 164.1 | STAT3 act-2 158.7 | NFkB act 2 inactive | STAT1 act inactive
COc1ccc(S(=O)(=O)N(CC(=O)NCc2ccco2)c2ccccc2)cc1	none
Cc1c(Cl)cccc1NC(=O)c1cccc(NC(=O)CCC(=O)O)c1	none
CCC(=O)NCCSc1c[nH]c2ccccc12	STAT3 act-1 145 | STAT3 act-2 141 | NFkB act 2 inactive | STAT1 act inactive
CC(Sc1c[nH]c2ccccc12)C(=O)O (centres undefined)	STAT3 act-1 147 | STAT3 act-2 inactive | NFkB act 2 inactive | STAT1 act inactive
CN(CC(=O)Nc1ccncc1)S(=O)(=O)c1ccc(Br)cc1	none
Cc1ccc(NC(=S)Nc2cccc3cnccc23)cc1	STAT3 act-1 136.6 | STAT3 act-2 142.6 | NFkB act 2 inactive | STAT1 act inactive
O=C(c1cc(-c2ccc(Cl)cc2)on1)N1CCOCC1	none
COc1cc2c(cc1NC(=O)C(C)OC(=O)C1CC(=O)N(Cc3ccco3)C1)oc1ccccc12 (centres undefined)	STAT3 act-1 154 | STAT3 act-2 147 | NFkB act 2 inactive | STAT1 act 122
O=C(c1cc2ccccc2oc1=O)N1CCN(Cc2ccc3c(c2)OCO3)CC1	none
Cc1cc(-c2ccc(Cl)cc2)c(C#N)c(N)n1	STAT3 act-1 148 | STAT3 act-2 140 | NFkB act 2 inactive | STAT1 act inactive
C=CCSc1nc2c(c(=O)[nH]1)C(c1ccccc1)C(C#N)=C(N)O2 (centres undefined)	none (no result: STAT3 inh, STAT3 act-1, STAT1 blocker)
O=[N+]([O-])c1ccc(-n2cnc3ccccc32)c([N+](=O)[O-])c1	none
CC(=O)c1cccc(NC(=O)CCNS(=O)(=O)c2cccc3nsnc23)c1	none
CN(c1cccc(NC(=O)CCSc2ccccc2)c1)S(C)(=O)=O	none
COC(=O)c1sccc1NC(=O)Nc1cccc(F)c1	STAT3 act-1 150 | STAT3 act-2 inactive | NFkB act 2 121 | STAT1 act 135
C(=N\c1nccs1)/c1c[nH]c2ccccc12	STAT3 act-1 167 | STAT3 act-2 inactive | NFkB act 2 inactive | STAT1 act inactive
COC(=O)c1[nH]c2ccc(F)cc2c1NS(=O)(=O)c1ccc(OC)cc1OC	STAT3 act-1 142.5 | STAT3 act-2 inactive | NFkB act 2 inactive | STAT1 act inactive
Cc1ccc(N(CC(=O)NC2CCC(C)CC2)S(=O)(=O)c2cccnc2)cc1 (centres undefined)	none
CC(=O)n1c2c(c3ccccc31)OC(N)=C(C#N)C2c1cccc(Cl)c1Cl (centres undefined)	STAT3 act-1 141 | STAT3 act-2 141 | NFkB act 2 inactive | STAT1 act inactive
O=c1c2ccccc2ncn1Cc1ccco1	STAT3 act-1 147.3 | STAT3 act-2 144.8 | NFkB act 2 inactive | STAT1 act inactive
COc1ccc2c(c1)CCc1c(C(=O)NCc3ccco3)noc1-2	none
O=C(c1cc(-c2ccc3c(c2)OCO3)on1)N1CCN(c2ccccc2)CC1	none
CN(C)c1nc(-c2ccccc2)ns1	none (no result: STAT3 inh, STAT3 act-1, STAT1 blocker)
O=C(CSc1nc2ccccc2nc1SCC(=O)N1CCOCC1)N1CCOCC1	none
CCOC(=O)c1ccccc1N/C=C/C(=O)c1ccccc1	none
COc1ccc2nc(-n3c(O)c(C4=c5ccccc5=NC4=O)[nH]c3=S)sc2c1	none
CCC(=O)Nc1nnc(-c2ccc(Cl)s2)o1	none
O=C(CNc1cccc2ccccc12)N/N=C/c1ccc(OC(=O)/C=C/c2ccco2)cc1	STAT3 act-1 156 (no result: L929 necroptosis) | STAT3 act-2 inactive | NFkB act 2 inactive | STAT1 act inactive
Cc1nn(C(C)(C)C)c(OC(=O)c2cccs2)c1S(=O)(=O)c1ccccc1	none
N#Cc1c(C(F)(F)F)cc(-c2ccc(Cl)c(Cl)c2)nc1SCCN1CCOCC1	STAT3 act-1 159.7 | STAT3 act-2 146.3 | NFkB act 2 inactive | STAT1 act inactive
Oc1ccccc1-c1cc(-c2ccccc2)no1	STAT3 act-1 162 | STAT3 act-2 175 | NFkB act 2 124 | STAT1 act inactive
